High-throughput results deposited in PubChem by The Scripps Research Institute Molecular Screening Center.
This is a sample that favours compounds with a hit; in the whole collection about 3.1% have one here.
OX1R antag-1: blocks the human orexin 1 receptor; O43613; inhibition, % at 6.6 µM; 330,000 compounds, 1.8% hits; OX1R-expressing cells, FRET antagonist read-out; in the data active means inhibition mostly above about 38%, no sharp cut-off; inactive means mostly below about 40%
Target sequence (O43613 whole entry, looked up): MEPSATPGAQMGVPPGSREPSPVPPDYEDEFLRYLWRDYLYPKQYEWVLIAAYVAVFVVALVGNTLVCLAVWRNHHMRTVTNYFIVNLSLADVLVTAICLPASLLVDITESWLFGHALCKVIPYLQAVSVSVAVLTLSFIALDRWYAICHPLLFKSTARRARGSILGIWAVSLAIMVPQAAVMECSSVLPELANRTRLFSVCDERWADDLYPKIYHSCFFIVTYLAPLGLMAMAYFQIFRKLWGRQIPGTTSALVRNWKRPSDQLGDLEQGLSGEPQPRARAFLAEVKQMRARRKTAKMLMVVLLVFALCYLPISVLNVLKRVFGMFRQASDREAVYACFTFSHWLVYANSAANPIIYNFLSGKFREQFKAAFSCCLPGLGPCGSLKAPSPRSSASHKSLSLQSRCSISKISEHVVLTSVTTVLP
GalR3 antag: blocks the human galanin receptor 3; O60755; HEK293 GalR3-CNG cAMP membrane potential fluorescence; galR3 body fused to GalR1 C-terminus; AID 651719; 360,000 compounds, 0.44% hits; inhibition, % at 3 µM;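 active means inhibition above the screen-wide average plus 3 SD, cut at about 13% in these data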;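 further: forskolin and galanin both at EC90 stimulate the cells; cAMP rise reported by CNG channel membrane potential dye signal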
Target sequence (O60755 1-299 limits assumed): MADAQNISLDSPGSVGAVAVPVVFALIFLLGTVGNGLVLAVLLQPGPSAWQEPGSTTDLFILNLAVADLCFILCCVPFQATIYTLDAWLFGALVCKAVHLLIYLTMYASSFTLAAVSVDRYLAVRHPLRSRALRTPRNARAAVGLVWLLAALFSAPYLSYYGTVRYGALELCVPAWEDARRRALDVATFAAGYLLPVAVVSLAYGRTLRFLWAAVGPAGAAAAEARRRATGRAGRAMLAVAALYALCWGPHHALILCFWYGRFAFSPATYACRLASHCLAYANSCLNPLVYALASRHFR
OX1R antag-2: human HCRTR1 antagonism | O43613 | CHO/OX1R cells, Fluo-8 calcium fluorescence, orexin A | inhibition, % at 5 µM | 330,000 compounds, 0.43% hits | AID 434989;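 active means inhibition above its plate's threshold, mean inhibition of all tested compounds on the plate plus 3 SD, cut at about 37% in these data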
CHO parental Ca: signal in parental CHO cells, OX1R antagonist counter-screen | parental CHO-K1, ATP-induced calcium, Fluo-8 fluorescence | inhibition, % at 5.6 µM | 330,000 compounds, 0.63% hits;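 active means inhibition above that plate's mean sample inhibition plus 3 SD, cut at about 26% in these data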
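Assay system: untransfected parental CHO cell line. Also added: ATP agonist challenge. Dosing: one dose, 5.6 µM nominal. Measured by: Fluo-8 fluorescence. Read-out: % inhibition. Benchmarks: ATP wells versus no-ATP DMSO wells. Repeats: no replicates.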
GPR7 antag: human neuropeptides B/W receptor 1 antagonism. P48145. GPR7-expressing cells, fluorescence antagonist assay. inhibition, % at 4.4 µM. 290,000 compounds, 1.1% hits; in the data active means inhibition above about 16%, passing the limit was not always enough;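 further: cells stimulated with the agonist NPW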
GPR7 antag conf: confirmation of human GPR7 antagonists | shares compounds with GPR7 antag | GPR7-expressing cells, calcium fluorescence antagonist mode | inhibition, % at 4.4 µM | 2,400 compounds, 52% hits; in the data active means inhibition above about 24%;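 further: stimulated with the GPR7 agonist NPW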
MCHR1 antagonist: counter-screen for GPR7 antagonists: antagonists of human MCHR1. shares compounds with GPR7 antag. MCHR1-expressing cells, fluorescence antagonist assay. 2,400 compounds, 62% hits. AID 2148. inhibition, % at 4.4 µM; in the data active means inhibition above about 22%
Each line names hits and unclear results; the compound was inactive in the other large screens (follow-up assays come after a bar, where shown).

Cc1ccc2sc(N(CCCN(C)C)C(=O)c3nc4ccccc4s3)nc2c1C	none
CC1=Nc2ccccc2/C1=C/c1c(N)n2c(S(=O)(=O)C(C)C)nsc2nc1=O	none
COc1cccc(/C=N/Nc2ncnc(N)c2[N+](=O)[O-])c1OC	none (no result: GalR3 antag)
O=C(O)CSc1nnc2c(n1)[nH]c1ccccc12	none
CC(C(=O)NCCCc1ccccc1)c1ccc([N+](=O)[O-])cc1 (stereo not drawn)	GPR7 antag 22 | GPR7 antag conf 33 | MCHR1 antagonist 58
O=C(N/N=C/c1ccccc1[N+](=O)[O-])c1cccs1	none
Cc1cc(SCc2ccc([N+](=O)[O-])cc2)nc(=O)[nH]1	GPR7 antag 26 | GPR7 antag conf inactive | MCHR1 antagonist inactive
Cc1ccc(S(=O)(=O)Nc2ccc3cn[nH]c3c2)c(C)c1	none (no result: GPR7 antag)
CCOC(=O)/C(C#N)=C/Nc1cc(OC)ccc1OC	none
COc1ccc(C(=O)N(C)Cc2ccc(C)o2)cc1OC1CCN(C(C)=O)CC1	GPR7 antag 23 | GPR7 antag conf inactive | MCHR1 antagonist 36
CN(C)S(=O)(=O)c1cccc(NC(=S)NC(=O)C2CCCCC2)c1	GPR7 antag 32.3 | GPR7 antag conf inactive | MCHR1 antagonist 35.1
CN[C@@H](CO)C(=O)NC[C@H]1O[C@@H](n2cnc3c(=O)[nH]c(N)nc32)[C@H](O)[C@@H]1O	none (no result: OX1R antag-1, OX1R antag-2, CHO parental Ca, GPR7 antag)
Cc1cc([N+](=O)[O-])ccc1NCc1ccco1	none
CC(=O)[C@@]1(O)[C@H](C)CC2C3CC=C4CC(OP(=O)(O)O)CC[C@]4(C)C3CC[C@@]21C (stereo partly drawn)	GPR7 antag 28 | GPR7 antag conf inactive | MCHR1 antagonist inactive
CC(C)(C)c1ccc2cccc(F)c2n1	none (no result: OX1R antag-1, OX1R antag-2, CHO parental Ca, GPR7 antag)
COc1ccc(CC(=O)N2CCc3ccccc32)cc1	none
COc1ccc(OC)c2sc(N(CCCN(C)C)C(=O)CCS(=O)(=O)c3ccccc3)nc12	none (no result: GPR7 antag)
CC(C)c1cccc(C(C)C)c1NC(=O)CNCc1ccccc1F	GPR7 antag 21.9 | GPR7 antag conf 29.8 | MCHR1 antagonist 32.5
COc1ccc2c3c(cccc13)OC2=O	none
CC(C)(C)OC(=O)N1C[C@@]23C[C@H](c4cccc(F)c4)[C@@H](C[C@@H]2S1(=O)=O)O3	none (no result: OX1R antag-1, OX1R antag-2, CHO parental Ca, GPR7 antag)
Nc1nc2c(ncn2[C@@H]2O[C@H](C(=O)NCC3CCCCC3)[C@@H](O)[C@H]2O)c(=O)[nH]1	none (no result: OX1R antag-1, OX1R antag-2, CHO parental Ca, GPR7 antag)
CN(Cc1ccccc1)C(=O)c1cccc(NC(=O)Cc2cccc(NC(=O)C3CCN(C(=O)CCc4ccccc4)CC3)c2)c1	none (no result: OX1R antag-1, OX1R antag-2, CHO parental Ca, GPR7 antag)
CCOc1c(Br)cc(/C=C(\C#N)C(=O)NC2CC2)cc1OC	GPR7 antag 24.2 | GPR7 antag conf 47.3 | MCHR1 antagonist 41.2
COc1ccc(Oc2c(Cl)cnn(-c3ccc(C)cc3)c2=O)cc1	GPR7 antag 31.6 | GPR7 antag conf 63.4 | MCHR1 antagonist inactive
CCN(CC)CCNC(=O)c1ccc(NC(=O)c2cn(-c3ccccc3)nc2-c2cccs2)cc1	GPR7 antag 22.2 | GPR7 antag conf 34.5 | MCHR1 antagonist 44.6
N#CC(C#N)=C1C=C2C=C(N3CCOCC3)CCC2CC1 (stereo not drawn)	GPR7 antag 34 (no result: OX1R antag-1, OX1R antag-2, CHO parental Ca) | GPR7 antag conf 82 | MCHR1 antagonist 96
CC(O)CN(C)CC/C=C1/c2ccccc2CSc2ccccc21 (stereo not drawn)	GPR7 antag 22.1 | GPR7 antag conf inactive | MCHR1 antagonist inactive
COc1ccc(OCC(=O)Nc2c(C(=O)N(CCN(C)C)Cc3ccco3)oc3ccccc23)cc1	GPR7 antag 27.9 | GPR7 antag conf inactive | MCHR1 antagonist 34.6
Cc1cc(C(=O)N2CCC(Cc3ccccc3)CC2)c(C)o1	GPR7 antag 27.7 | GPR7 antag conf 26.9 | MCHR1 antagonist 32.6
CCOC(=O)C1CCCN(S(=O)(=O)c2cccc3nsnc23)C1 (stereo not drawn)	none
NS(=O)(=O)c1ccc(CCNCc2cc(Br)ccc2OCc2ccccc2F)cc1	OX1R antag-2 48.6, CHO parental Ca 59.6, GPR7 antag 38.4 | GPR7 antag conf 53.4 | MCHR1 antagonist 75.6
CC(=O)Oc1c(I)cc(I)cc1C(=O)Nc1ccc(Cl)cc1	OX1R antag-1 79.8, CHO parental Ca 57.9, GPR7 antag 26.7 | GPR7 antag conf inactive | MCHR1 antagonist 61.0
COC(=O)[C@]12C[C@H](CC(=O)N3CCCC3)C(=O)N(Cc3ccccc3)C1=C[C@H](C(C)C)O[C@@H]2C1CC1	none (no result: OX1R antag-1, OX1R antag-2, CHO parental Ca, GPR7 antag)
Cc1ccc(Cl)cc1N1CCN(CC(=O)Nc2ccc(CN3CCCCC3)cc2)CC1	GPR7 antag 24 | GPR7 antag conf 28 | MCHR1 antagonist 56
Cc1ccc(SC(c2ccc(C)cc2)C(Cn2cncn2)C(=O)c2ccccc2)cc1 (stereo not drawn)	GPR7 antag 26.2 | GPR7 antag conf inactive | MCHR1 antagonist inactive
O=C(CN1CCCCCC1)Nc1ccc([N+](=O)[O-])cc1Cl	none
Cc1sc2nc[nH]c(=S)c2c1-c1ccccc1	GPR7 antag 27.4 | GPR7 antag conf inactive | MCHR1 antagonist inactive
CCN(CC)C(=O)[C@H]1C[C@@H]2[C@H](C[C@@H](c3ccccc3)[C@H]1C)N(c1ccc(F)cc1)C(=O)N2C/C=C(\C)CCC=C(C)C	none (no result: OX1R antag-1, OX1R antag-2, CHO parental Ca, GPR7 antag)
C[C@@H]1CN([C@H](C)CO)C(=O)c2cc(NC(=O)Nc3ccccc3)ccc2O[C@@H](C)CCCCO[C@H]1CN(C)S(C)(=O)=O	none (no result: OX1R antag-1, OX1R antag-2, CHO parental Ca, GPR7 antag)
O=C(CNS(=O)(=O)c1ccc([N+](=O)[O-])cc1)N/N=C/c1ccc(O)cc1O	GPR7 antag 41 | GPR7 antag conf 64 | MCHR1 antagonist 44
O=C(NC(NC(=S)Nc1ccccc1)C(Cl)(Cl)Cl)c1cccc(Cl)c1 (stereo not drawn)	GPR7 antag 33.6 | GPR7 antag conf 47.0 | MCHR1 antagonist 54.3
COc1cc2ccccc2cc1C(=O)N/N=C/c1cccs1	none (no result: OX1R antag-1, OX1R antag-2, CHO parental Ca, GPR7 antag)
COc1cc2ccccc2cc1C(=O)N(CCN(C)C)c1nc2ccc(Br)cc2s1	GPR7 antag 26.0 | GPR7 antag conf 29.1 | MCHR1 antagonist 35.9
CC(=O)c1ccc2c(c1)N(Cc1ccccc1Cl)C(=O)C(C)S2 (stereo not drawn)	none (no result: OX1R antag-1, OX1R antag-2, CHO parental Ca, GPR7 antag)
COc1ccc2oc(C(=O)NC3CCCCC3)c(C)c2c1	GPR7 antag 28.8 | GPR7 antag conf inactive | MCHR1 antagonist 30.3
COc1cccc(CNC(=O)[C@H]2CCCN2C(=O)[C@H]2CCCN2C(=O)c2c(F)cccc2F)c1	none (no result: OX1R antag-1, OX1R antag-2, CHO parental Ca, GPR7 antag)
CC(C)[C@H](NC(=O)c1ccccc1)C(=O)N1CCC[C@H]1C(=O)NCCc1ccccc1Cl	none (no result: OX1R antag-1, OX1R antag-2, CHO parental Ca, GPR7 antag)
COC[C@@H](O)[C@H]1OCc2cc(OC)ccc2[C@@H]1/C=C/c1ccccc1	none (no result: OX1R antag-1, OX1R antag-2, CHO parental Ca, GPR7 antag)
CCOc1ccccc1-c1cc(NC)ncn1	none (no result: OX1R antag-1, OX1R antag-2, CHO parental Ca, GPR7 antag)
CN(Cc1ccc(F)cc1)C(=O)CN1CCN(S(=O)(=O)c2ccc3c(c2)OCCCO3)CC1	none (no result: OX1R antag-1, OX1R antag-2, CHO parental Ca, GPR7 antag)
CC1CCCC(C)N1C(=O)COC(=O)c1cc([N+](=O)[O-])ccc1N1CCOCC1 (stereo not drawn)	none (no result: GPR7 antag)
COc1ccccc1NC(=S)NCCc1c[nH]c2ccccc12	none
Cc1ccc2sc(N(CCCN(C)C)C(=O)CCS(=O)(=O)c3ccccc3)nc2c1C	GPR7 antag 47.6 | GPR7 antag conf 43.2 | MCHR1 antagonist 50.6
